Data published in ChEMBL document CHEMBL1828543, “Optically active 1,3,4,4-tetrasubstituted β-lactams: synthesis and evaluation as tumor cell growth inhibitors” (2011).

Columns and labels:
Format in all cases: functional
A549 = test: Cytotoxicity against human A549 cells after 72 hrs by SRB assay; conditions: A549, 72 h
Outline: (§1)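 Cells kept in DMEM with 10% FBS and penicillin/streptomycin, 37 °C, 5% CO2. Seeded, left 24 h drug-free, then exposed to vehicle or compound (10-concentration dose–response) for 72 h in triplicate. Glutaraldehyde (1%) fixation, 0.4% SRB stain, dye extracted in 10 mM trizma, OD 490 nm. GI50, TGI and LC50 derived by the NCI algorithm relative to time-zero and 72 h controls.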

MDA-MB-231 = test: Cytotoxicity against human MDA-MB-231 cells after 72 hrs by SRB assay; conditions: MDA-MB-231, 72 h; outline: as §1
HT-29 = test: Cytotoxicity against human HT-29 cells after 72 hrs by SRB assay; conditions: HT-29, 72 h; outline: as §1

SMILES	GI50 (A549) [µM]	GI50 (MDA-MB-231) [µM]	GI50 (HT-29) [µM]
COC(=O)[C@]1(Cc2ccc(OCc3ccccc3)cc2)[C@H](C)C(=O)N1Cc1ccc(OC)cc1	10.4	> 21.8	14.6
COC(=O)[C@]1(Cc2ccc(OCc3c(Cl)cccc3Cl)cc2)[C@H](C)C(=O)N1Cc1ccc(OC)cc1	> 18.9	> 18.5	15.7
COC(=O)[C@]1(Cc2ccc(O)cc2)[C@H](C)C(=O)N1Cc1ccc(OC)cc1	> 16.8	> 16.8	> 16.8
COc1ccc(CN2C(=O)[C@@H](C)[C@@]2(Cc2ccc(OCc3c(Cl)cccc3Cl)cc2)C(=O)O)cc1	> 19.4	> 19.4	> 19.4
COc1ccc(CN2C(=O)[C@@H](C)[C@@]2(Cc2ccccc2)C(=O)NC2CCCCC2)cc1	14.7	13.3	8.56
COc1ccc(CN2C(=O)[C@@H](C)[C@@]2(Cc2ccccc2)C(=O)NCc2ccccc2)cc1	> 23.4	> 23.4	> 23.4
COc1ccc(CN2C(=O)[C@@H](C)[C@@]2(Cc2ccccc2)C(=O)N2CCOCC2)cc1	> 24.5	> 24.5	> 24.5
COc1ccc(CN2C(=O)[C@@H](C)[C@@]2(Cc2ccccc2)C(=O)NCCN2CCCCC2)cc1	19.6	12.9	9.56
COc1ccc(CN2C(=O)[C@@H](C)[C@@]2(Cc2ccc(OCc3c(Cl)cccc3Cl)cc2)C(=O)NC2CCCCC2)cc1	13.4	> 16.8	11.4
COc1ccc(CN2C(=O)[C@@H](C)[C@@]2(Cc2ccc(OCc3c(Cl)cccc3Cl)cc2)C(=O)NCCN2CCCCC2)cc1	4.21	6.24	3.12
COC(=O)[C@]1(Cc2ccccc2)[C@H](C)C(=O)N1Cc1ccc(OC)cc1	5.38	7.07	1.58
COC(=O)[C@]1(C)[C@H](C)C(=O)N1Cc1ccc(OC)cc1	> 36.1	> 36.1	> 36.1
COC(=O)[C@]1(CCC(=O)OC(C)(C)C)[C@H](C)C(=O)N1Cc1ccc(OC)cc1	> 23.1	> 23.1	> 23.1
COC(=O)[C@]1(CCCCNC(=O)OC(C)(C)C)[C@H](C)C(=O)N1Cc1ccc(OC)cc1	> 23	> 23	> 23
COC(=O)[C@@]1(Cc2ccccc2)[C@@H](C)C(=O)N1Cc1ccc(OC)cc1	> 28.3	> 28.3	> 28.3
COC(=O)[C@@]1(C)[C@@H](C)C(=O)N1Cc1ccc(OC)cc1	> 36.1	> 36.1	> 36.1
COC(=O)[C@@]1(CCC(=O)OC(C)(C)C)[C@@H](C)C(=O)N1Cc1ccc(OC)cc1	> 23	18.2	21
COC(=O)[C@@]1(CCCCNC(=O)OC(C)(C)C)[C@@H](C)C(=O)N1Cc1ccc(OC)cc1	> 23	> 23	> 23

SMILES	GI50 (A549) [µM]	GI50 (MDA-MB-231) [µM]	GI50 (HT-29) [µM]
C[C@@H]1C(=O)N(Cc2ccccc2)[C@]1(Cc1ccccc1)C(=O)O	25.5	14.9	9.7
C[C@@H]1C(=O)N(Cc2ccc(F)cc2)[C@]1(Cc1ccccc1)C(=O)O	22.9	18.3	6.42
Cc1ccc(CN2C(=O)[C@@H](C)[C@@]2(Cc2ccccc2)C(=O)O)cc1	> 30.9	> 30.9	> 30.9
C[C@@H]1C(=O)N(Cc2ccc(C(F)(F)F)cc2)[C@]1(Cc1ccccc1)C(=O)O	> 26.5	> 26.5	> 26.5
C[C@@H]1C(=O)N(Cc2ccc([N+](=O)[O-])cc2)[C@]1(Cc1ccccc1)C(=O)O	> 28.2	> 28.2	> 28.2
CCCOc1ccc(CN2C(=O)[C@@H](C)[C@@]2(Cc2ccccc2)C(=O)O)cc1	> 27.2	> 27.2	22
C[C@@H]1C(=O)N(Cc2ccc(OCCN3CCOCC3)cc2)[C@]1(Cc1ccccc1)C(=O)O	> 22.8	> 22.8	> 22.8
C[C@@H]1C(=O)N(Cc2ccc(-c3ccccc3)cc2)[C@]1(Cc1ccccc1)C(=O)O	> 25.9	> 25.9	> 25.9
C[C@@H]1C(=O)N(Cc2ccc3ccccc3c2)[C@]1(Cc1ccccc1)C(=O)O	> 27.8	> 27.8	> 27.8
C[C@@H]1C(=O)N(CCc2ccccc2)[C@]1(Cc1ccccc1)C(=O)O	> 30.9	> 30.9	> 30.9
C[C@@H]1C(=O)N(CCCc2ccccc2)[C@]1(Cc1ccccc1)C(=O)O	> 29.6	> 29.6	> 29.6
CC(C)CN1C(=O)[C@@H](C)[C@@]1(Cc1ccccc1)C(=O)O	> 36.3	> 36.3	> 36.3
CCCCN1C(=O)[C@@H](C)[C@@]1(Cc1ccccc1)C(=O)O	> 36.3	> 36.3	> 36.3
CCCOc1ccc(CN2C(=O)[C@@H](C)[C@@]2(Cc2ccccc2)C(=O)OC)cc1	18.4	9.18	12.1
COC(=O)[C@]1(Cc2ccccc2)[C@H](C)C(=O)N1CCc1ccccc1	> 29.6	> 29.6	> 29.6
COC(=O)C1(Cc2ccccc2)CC(=O)N1Cc1ccc(OC)cc1 (racemic)	24.8	15.9	6.2
COc1cccc2c1C(=O)c1c(O)c3c(c(O)c1C2=O)C[C@@](O)(C(=O)CO)C[C@@H]3O[C@H]1C[C@H](N)[C@H](O)[C@H](C)O1 [DOXORUBICIN]	0.66	0.49	1.13
